Measured values from ChEMBL document CHEMBL1158473, “Aromatic 2-(thio)ureidocarboxylic acids as a new family of modulators of multidrug resistance-associated protein 1: synthesis, biological evaluation, and structure-activity relationships” (J Med Chem, 2009).
Calls of active or inactive are those of the source. The rule behind the calls is not given here.

Experiments:
[1] = target: T1, Multidrug resistance-associated protein 1 (Homo sapiens, UniProt P33527); test: Inhibition of MRP1-mediated calcein AM transport expressed in multidrug resistant human 2008 cells assessed as calcein AM accumulation at 100 uM by fluorescence assay in presence of p-gp and BCRP inhibitor XR9577; format: cell-based; conditions: human, 2008, 100 µM
[2] = target: T1, Multidrug resistance-associated protein 1; test: Inhibition of MRP1 expressed in multidrug resistant human 2008 cells assessed as calcein AM accumulation by fluorescence assay in presence of p-gp and BCRP inhibitor XR9577; format: cell-based
Procedure, shortened: (§1)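 Transfected 2008 MRP1 cells run beside 2008 WT cells, 21000 cells per well in Krebs-HEPES buffer. Cobalt sulfate was added to quench extracellular calcein, plus XR9577 to block P-gp. After 30 min preincubation with compound, calcein AM (final 0.5 μM) was added and fluorescence followed 30 min. Slopes were normalized and fitted by a four-parameter logistic; indomethacin (0.316–178 μM) was included.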

BCRP (ABCG2) = target: T2, BCRP (ABCG2) (Homo sapiens, UniProt Q9UNQ0); test: Inhibition of BCRP expressed in human MCF7 MX cells at 31.6 uM by Hoechst 33342 staining relative to 10 uM XR9577; format: cell-based; conditions: MCF7 MX cells expressing BCRP, probe Hoechst 33342
T2 sequence (Q9UNQ0 whole entry): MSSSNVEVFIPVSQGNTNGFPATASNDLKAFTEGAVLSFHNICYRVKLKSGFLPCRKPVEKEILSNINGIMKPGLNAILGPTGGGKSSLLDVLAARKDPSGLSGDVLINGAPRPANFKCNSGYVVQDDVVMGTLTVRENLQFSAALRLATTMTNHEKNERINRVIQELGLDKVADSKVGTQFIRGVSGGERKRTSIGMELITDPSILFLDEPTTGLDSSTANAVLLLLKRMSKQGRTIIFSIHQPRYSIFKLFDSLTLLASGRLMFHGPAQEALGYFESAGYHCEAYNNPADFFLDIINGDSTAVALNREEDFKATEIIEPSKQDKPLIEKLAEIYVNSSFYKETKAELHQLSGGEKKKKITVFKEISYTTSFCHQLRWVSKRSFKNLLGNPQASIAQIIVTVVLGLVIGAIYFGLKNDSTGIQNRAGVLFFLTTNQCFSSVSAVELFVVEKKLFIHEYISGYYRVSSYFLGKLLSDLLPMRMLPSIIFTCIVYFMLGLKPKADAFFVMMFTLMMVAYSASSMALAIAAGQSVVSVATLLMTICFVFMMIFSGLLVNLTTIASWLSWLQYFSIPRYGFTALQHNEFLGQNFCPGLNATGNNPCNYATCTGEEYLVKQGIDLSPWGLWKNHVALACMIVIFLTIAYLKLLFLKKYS
Procedure, shortened: (§2)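 MCF-7 MX cells, with parental MCF-7 alongside, in RPMI 1640 plus 10% FCS. Cells washed in Krebs-HEPES, about 20000 per well, preincubated with compound 30 min at 37 °C, 5% CO2. Hoechst 33342 added and fluorescence (ex 355/em 460 nm) read every 120 s up to 2400 s at 37 °C. Background-subtracted slopes were fitted; XR9577 10 μM served as positive control.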

2008 [3] = test: Cytotoxicity against human 2008 cells after 72 hrs by MTT assay; conditions: Homo sapiens, 2008, 72 h
[4] = target: T1, Multidrug resistance-associated protein 1; test: Inhibition of MRP1; procedure, shortened: as §1
[5] = target: T3, Broad substrate specificity ATP-binding cassette transporter ABCG2 (Homo sapiens, UniProt Q9UNQ0); test: Inhibition of BCRP expressed in MCF7 MX cells by Hoechst 33342 staining; format: cell-based; procedure, shortened: as §2
T3 sequence (Q9UNQ0 whole entry): T2 sequence (Q9UNQ0 whole entry)

2008 [6] = test: Potentiation of vinblastine-induced cytotoxic activity against MRP1-expressing human 2008 cells at 31.6 uM after 72 hrs by MTT assay; format: functional, cell-based
Procedure, shortened: (§3)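 2008 MRP1 cells given a fixed 31.6 μM modulator together with vinblastine or daunorubicin at 0.1 nM–100 μM. Cytostatic alone was tested on 2008 MRP1 and WT cells as control; indomethacin 31.6 μM served as positive control. After 72 h, viability was read by MTT.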

2008 [7] = test: Potentiation of daunorubicin-induced cytotoxic activity against MRP1-expressing human 2008 cells at 31.6 uM after 72 hrs by MTT assay; format: functional, cell-based; procedure, shortened: as §3
A2780 ADR [8] = test: Inhibition of P-gp expressed in human A2780/ADR cells assessed as calcein AM accumulation a 31.6 uM by fluorescence assay; format: cell-based
Procedure, shortened: (§4)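 P-gp-overexpressing A2780/ADR cells, with wild-type A2780 alongside. Calcein AM accumulation run as in the MRP1 assay (30 min preincubation, final 0.5 μM calcein AM, 30 min reading) but without cobalt or XR9577. XR9577 10 μM served as positive control.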

A2780 ADR [9] = test: Inhibition of P-gp expressed in human A2780/ADR cells assessed as calcein AM accumulation a 100 uM by fluorescence assay; format: cell-based; procedure, shortened: as §4
2008 [10] = test: Cytotoxicity against human 2008 cells after 24 hrs by MTT assay; format: cell-based; conditions: Homo sapiens, 2008, 24 h

T1 sequence (P33527 whole entry): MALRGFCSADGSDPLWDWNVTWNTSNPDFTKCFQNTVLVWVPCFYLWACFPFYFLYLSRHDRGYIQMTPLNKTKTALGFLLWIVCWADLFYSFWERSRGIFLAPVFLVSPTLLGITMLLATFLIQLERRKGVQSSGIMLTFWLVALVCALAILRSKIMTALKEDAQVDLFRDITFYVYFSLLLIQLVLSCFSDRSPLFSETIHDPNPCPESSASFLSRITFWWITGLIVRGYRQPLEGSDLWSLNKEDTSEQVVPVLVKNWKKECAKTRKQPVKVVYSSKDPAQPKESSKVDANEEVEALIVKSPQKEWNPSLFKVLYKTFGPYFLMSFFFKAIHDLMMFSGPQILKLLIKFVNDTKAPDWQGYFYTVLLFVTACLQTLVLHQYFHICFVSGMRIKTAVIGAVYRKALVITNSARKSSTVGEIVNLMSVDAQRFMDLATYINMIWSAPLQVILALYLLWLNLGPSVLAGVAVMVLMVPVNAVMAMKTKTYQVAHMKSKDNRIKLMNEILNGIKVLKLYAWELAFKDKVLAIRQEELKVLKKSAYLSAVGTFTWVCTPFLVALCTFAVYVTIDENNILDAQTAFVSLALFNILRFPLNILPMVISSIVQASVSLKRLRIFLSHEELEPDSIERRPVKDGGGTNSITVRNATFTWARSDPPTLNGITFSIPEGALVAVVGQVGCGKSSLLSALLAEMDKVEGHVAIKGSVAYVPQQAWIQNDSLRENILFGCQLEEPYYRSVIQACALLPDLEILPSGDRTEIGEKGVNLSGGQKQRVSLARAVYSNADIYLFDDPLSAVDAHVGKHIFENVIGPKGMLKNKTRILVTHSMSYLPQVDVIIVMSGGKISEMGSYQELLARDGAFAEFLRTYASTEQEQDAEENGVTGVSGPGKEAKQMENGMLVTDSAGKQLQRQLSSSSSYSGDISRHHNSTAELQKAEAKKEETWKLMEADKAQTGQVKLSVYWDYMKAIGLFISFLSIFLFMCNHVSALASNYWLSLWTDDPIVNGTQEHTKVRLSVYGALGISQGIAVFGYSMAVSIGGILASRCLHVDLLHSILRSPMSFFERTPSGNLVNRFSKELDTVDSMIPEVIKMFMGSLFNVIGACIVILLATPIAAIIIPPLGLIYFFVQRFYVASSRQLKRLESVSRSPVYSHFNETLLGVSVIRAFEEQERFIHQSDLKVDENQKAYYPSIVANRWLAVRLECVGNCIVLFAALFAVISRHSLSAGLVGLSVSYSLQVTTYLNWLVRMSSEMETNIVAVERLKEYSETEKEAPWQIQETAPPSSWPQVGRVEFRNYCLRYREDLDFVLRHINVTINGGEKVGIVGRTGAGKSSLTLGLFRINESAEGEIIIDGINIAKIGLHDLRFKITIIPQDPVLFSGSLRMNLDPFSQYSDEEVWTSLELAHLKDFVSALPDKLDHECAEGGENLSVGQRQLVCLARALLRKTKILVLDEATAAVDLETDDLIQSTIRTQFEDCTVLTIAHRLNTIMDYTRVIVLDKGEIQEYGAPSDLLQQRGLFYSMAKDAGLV

| inhibition (INH) [1] | IC50 [2] | SMILES | IC50 2008 [3] | other results |
| --- | --- | --- | --- | --- |
| Not Active | – | CN(CCc1ccccc1)C(=O)Nc1ccccc1C(=O)O | – | – |
| Not Active | – | O=C(O)c1c(-c2ccccc2)csc1NC(=S)N1CCOCC1 | – | – |
| Not Active | – | Cc1ccc(NC(=O)N(C)CCc2ccccc2)c(C(=O)O)c1 | – | – |
| Not Active | – | O=C(O)c1ccccc1NC(=S)N1CCOCC1 | – | – |
| – | 18.3 µM | Cc1sc(NC(=S)N2CCOCC2)c(C(=O)O)c1C | – | – |
| Not Active | – | COC(=O)CN(C)C(=O)Nc1ccccc1C(=O)O | – | – |
| – | – | CN(C(=O)Nc1ccccc1C(=O)O)C1CCCCC1 | > 100 µM | inhibition at 31.6 µM (BCRP (ABCG2)): 25% |
| – | – | COc1cc(C2Oc3cc(-c4oc5cc(O)cc(O)c5c(=O)c4O)ccc3OC2CO)ccc1O (stereo not given) [DEHYDROSILYLBIN] | – | IC50 [4]: 1.1 µM |
| – | 198 µM | CN(C(=S)Nc1ccccc1C(=O)O)c1ccccc1 | – | – |
| – | 26.4 µM | CCN(CC)C(=O)Nc1ccccc1C(=O)O | – | – |
| – | 0.932 µM | CCN(CC)C(=S)Nc1sc2ccccc2c1C(=O)O | > 100 µM | IC50 [5]: 6.16 µM; Activity 2008 [6]: inactive; Activity 2008 [7]: inactive |
| Not Active | – | O=C(O)c1ccccc1NC(=O)N1CCOCC1 | – | – |
| – | – | CCN(CC)C(=O)Nc1sc2c(c1C(=O)O)CCC2 | > 100 µM | inhibition at 31.6 µM (BCRP (ABCG2)): 25% |
| Not Active | – | CN(C(=O)Nc1ccccc1C(=O)O)c1ccccc1 | – | – |
| – | 14.3 µM | CCN(CC)C(=S)Nc1sc(-c2ccccc2)cc1C(=O)O | > 100 µM | inhibition (A2780 ADR [8]): 20%; inhibition (A2780 ADR [9]): 40% |
| – | 4.06 µM | CCN(CC)C(=S)Nc1sc2c(c1C(=O)O)C(C)CCC2 (racemic) | > 100 µM | IC50 [5]: 9.1 µM |
| – | 22.8 µM | Cc1ccc(NC(=O)N(C)C2CCCCC2)c(C(=O)O)c1 | – | – |
| – | – | CN(C(=S)Nc1ccccc1C(=O)O)C1CCCCC1 | > 100 µM | inhibition at 31.6 µM (BCRP (ABCG2)): < 20% |
| – | 20.7 µM | O=C(O)c1ccccc1NC(=S)N1CCNCC1 | – | – |
| – | 14.5 µM | CCN(CC)C(=S)Nc1scc(C(C)C)c1C(=O)O | – | – |
| – | 4.51 µM | CN(C(=S)Nc1sccc1C(=O)O)C1CCCCC1 | > 100 µM | IC50 [5]: 10.2 µM; Activity 2008 [6]: inactive; Activity 2008 [7]: inactive |
| – | 43.1 µM | O=C(O)c1ccccc1NC(=O)N1CCCC1 | – | – |
| – | 43.4 µM | Cc1cc(NC(=O)N2CCOCC2)c(C(=O)O)cc1C | – | – |
| – | 4.19 µM | Cc1sc(NC(=S)N(C)C2CCCCC2)c(C(=O)O)c1C | > 100 µM | inhibition at 31.6 µM (BCRP (ABCG2)): 25% |
| Not Active | – | CN(C)C(=S)Nc1sc2c(c1C(=O)O)CCCC2 | – | – |

| inhibition (INH) [1] | IC50 [2] | SMILES | IC50 2008 [3] | other results |
| --- | --- | --- | --- | --- |
| Not Active | – | O=C(O)c1c(NC(=S)N2CCOCC2)sc2ccccc12 | – | – |
| – | 29.1 µM | CN(Cc1ccccc1)C(=S)Nc1ccccc1C(=O)O | – | – |
| Not Active | – | Cc1ccc(NC(=O)N2CCOCC2)c(C(=O)O)c1 | – | – |
| Not Active | – | Cc1ccc(NC(=O)N(C)c2ccccc2)c(C(=O)O)c1 | – | – |
| – | 18.3 µM | O=C(O)c1ccccc1NC(=S)N1CCCC1 | – | – |
| – | 2.71 µM | CCN(CC)C(=S)Nc1sc2c(c1C(=O)O)CCCC2 | > 100 µM | inhibition at 31.6 µM (BCRP (ABCG2)): 25% |
| – | 4.18 µM | CCN(CC)C(=S)Nc1ccsc1C(=O)O | – | inhibition at 31.6 µM (BCRP (ABCG2)): 25%; IC50 2008 [10]: > 100 µM |
| – | 24 µM | CN(CCc1ccccc1)C(=S)Nc1ccccc1C(=O)O | – | – |
| – | 21.6 µM | CCN(CC)C(=S)Nc1ccccc1C(=O)O | – | – |
| – | 27.5 µM | O=C(O)c1cc(-c2ccccc2)sc1NC(=S)N1CCOCC1 | – | – |
| – | 4.46 µM | CCN(CC)C(=S)Nc1sccc1C(=O)O | > 100 µM | inhibition at 31.6 µM (BCRP (ABCG2)): 25% |
| Not Active | – | Cc1ccc(NC(=O)N(C)Cc2ccccc2)c(C(=O)O)c1 | – | – |
| Not Active | – | O=C(O)c1c(NC(=S)N2CCOCC2)sc2c1CCCC2 | – | – |
| – | 5.97 µM | CCN(CC)C(=S)Nc1sc2c(c1C(=O)O)CCCCC2 | > 100 µM | inhibition at 31.6 µM (BCRP (ABCG2)): 25% |
| – | > 100 µM | CCN(CC)C(=S)Nc1sc(C(N)=O)c(C)c1C(=O)O | – | – |
| – | 1.23 µM | CN(C(=S)Nc1sc2ccccc2c1C(=O)O)C1CCCCC1 | > 100 µM | inhibition at 31.6 µM (BCRP (ABCG2)): 25% |
| – | – | CCN(CC)C(=O)Nc1sc2c(c1C(=O)O)CCCC2 | > 100 µM | inhibition at 31.6 µM (BCRP (ABCG2)): 25% |
| – | 20.4 µM | CCN(CC)C(=S)Nc1sc(C)c(C)c1C(=O)O | – | – |
| – | – | CCN(CC)C(=O)Nc1cc2ccccc2cc1C(=O)O | > 100 µM | – |
| Not Active | – | CC(C)NC(=O)Nc1sc2c(c1C(=O)O)CCCC2 | – | – |
| – | 2.56 µM | CCN(CC)C(=S)Nc1sc2c(c1C(=O)O)CCC2 | > 100 µM | inhibition at 31.6 µM (BCRP (ABCG2)): 25% |
| – | 42.6 µM | CN(Cc1ccccc1)C(=O)Nc1ccccc1C(=O)O | – | – |
| Not Active | – | CN1CCN(C(=S)Nc2sc3c(c2C(=O)O)CCCC3)CC1 | – | – |
| Not Active | – | O=C(O)c1c(NC(=O)N2CCOCC2)sc2c1CCCC2 | – | – |
